For experiment [1], the system named is Mus musculus. Put plainly: Percent median survival time of mice injected with P388 leukemia, at a intravenous compound dose of 80 mg/kg.
Experiment [2] has as its system Mus musculus. The experiment is described as follows: Percent median survival time of mice injected with B16 melanoma, at a intraperitoneal compound dose of 10 mg/kg.
Experiment [3] relates to Mus musculus. Put plainly: Long-term survivors among 21 mice infected with B16 melanoma, scored on day 90 at 10 mg/kg dose on days 1-9.
A further experiment relates to L1210. The experiment is described as follows: Inhibition of murine L1210 leukemia cell proliferation measured by the MTT assay. The format is functional, cell-based. The conditions noted are these: Mus musculus. A digest of the protocol: (§1)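 Murine L1210 leukemia and B16 melanoma cells were grown in RPMI 1640 with 10% fetal calf serum, 2 mM L-glutamine, penicillin/streptomycin and 10 mM HEPES (pH 7.4). Cells were exposed to nine serial drug dilutions in triplicate for about four doubling times (L1210 48 h, B16 96 h), then read by microculture tetrazolium (MTT) assay. IC50 is the concentration halving optical density versus untreated controls, averaged over ≥2 independent experiments.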
A general note: Formazan colour is commonly taken as a measure of viable cells.

The test system of experiment [4] is Mus musculus. Put plainly: Long-term survivors among 21 mice infected with P388 leukemia, scored on day 60 at 160-320 mg/kg dose on day 1. The format is functional. Summed up:
(§2)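 B6D2F1 mice in groups of 6–7 were inoculated ip on day 0 with 10^6 P388 cells. Dihydrochloride salts were dissolved in water and given iv on day 1 or on days 1, 5 and 9. Doses ranged from a low nontoxic dose to a toxic one. Long-term survivors were counted at day 60.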

Experiment [5] relates to Mus musculus. Put plainly: Percent median survival time of mice injected with P388 leukemia, at a subcutaneous compound dose of 160-320 mg/kg. The class given is functional.
Another experiment deals with B16. The experiment is described as follows: Inhibition of murine B16 melanoma cell proliferation measured by the MTT assay. The class given is functional, cell-based. Particulars: Mus musculus. Summed up:
as §1

Experiment [6] deals with Mus musculus. Put plainly: Percent median survival time of mice injected with P388 leukemia, at a intravenous compound dose of 80 mg/kg on day1.
The subject of experiment [7] is Mus musculus. Put plainly: Long-term survivors among 12 mice infected with P388 leukemia, scored on day 60 at 80 mg/kg dose on day 1. The format is functional. Summed up: as §2
Experiment [8] has as its system Mus musculus. The experiment is described as follows: Percent median survival time of mice injected with B16 melanoma, at a intraperitoneal compound dose of 5 mg/kg.
In experiment [9] the test system is Mus musculus. Put plainly: Long-term survivors among 14 mice infected with B16 melanoma, scored on day 90 at 5 mg/kg dose. The format is functional. A digest of the protocol: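 B6D2F1 mice were inoculated ip on day 0 with B16 tumor brei (1 g tumor in 10 mL 0.9% NaCl). Compounds were given ip daily on days 1–9. Long-term survivors were scored at day 90.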
For experiment [10], the system named is Mus musculus. Put plainly: Percent median survival time of mice injected with P388 leukemia, at a intravenous compound dose of 80 mg/kg on day1,5,9.
Experiment [11] deals with Mus musculus. The experiment is described as follows: Long-term survivors among 12 mice infected with P388 leukemia, scored on day 60 at 80 mg/kg dose on day 1, 5, 9. The format is functional. A digest of the protocol: as §2
In experiment [12] the test system is Mus musculus. The experiment is described as follows: Long-term survivors among 13 mice infected with B16 melanoma, scored on day 90 at 10 mg/kg dose on days 1-9.
Experiment [13] deals with Mus musculus. The experiment is described as follows: Long-term survivors among 13 mice infected with P388 leukemia, scored on day 60 at 80 mg/kg dose on day 1. The class given is functional. Summed up: as §2
Experiment [14] has as its system Mus musculus. Put plainly: Percent median survival time of mice injected with P388 leukemia, at a subcutaneous compound dose of 40 mg/kg. The format is functional.
The test system of experiment [15] is Mus musculus. The experiment is described as follows: Long-term survivors among 6 mice infected with P388 leukemia, scored on day 60 at 5 mg/kg dose. The format is functional. A digest of the protocol: as §2
In experiment [16] the test system is Mus musculus. Put plainly: Percent median survival time of mice intraperitoneally injected with P388 leukemia was determined from tested at 5 mg/kg at day1,5,9 dose to that of control. The format is functional. Particulars: route intraperitoneal. A digest of the protocol: (§3)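 P388 leukemia in B6D2F1 mice (groups of 6–7), 10^6 cells inoculated ip on day 0. Dihydrochloride salts were dissolved in water and given iv on day 1 or on days 1, 5, 9. Three doses were tested, then five if active. %T/C = median survival treated/control × 100, reported at the optimal dose (no toxic death, weight loss <20%), from one or two representative experiments.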

Experiment [17] deals with Mus musculus. Put plainly: Long-term survivors among 6 mice infected with P388 leukemia, scored on day 60 at 10 mg/kg dose. The format is functional. A digest of the protocol:
as §2

In experiment [18] the test system is Mus musculus. Put plainly: Percent median survival time of mice injected with B16 melanoma, at a intraperitoneal compound dose of 20 mg/kg.
For experiment [19], the system named is Mus musculus. Put plainly: Percent median survival time of mice intraperitoneally injected with P388 leukemia was determined from tested at 10 mg/kg at day1 dose to that of control. The format is functional. A digest of the protocol: as §3
In experiment [20] the test system is Mus musculus. The experiment is described as follows: Long-term survivors among 7 mice infected with P388 leukemia, scored on day 60 at 160 mg/kg dose on day 1. The format is functional. A digest of the protocol: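 B6D2F1 mice in groups of 6–7 received 10^6 P388 cells ip on day 0. Dihydrochloride salts dissolved in water were injected iv on day 1 or on days 1, 5 and 9, at three doses and then five. Read-outs were % T/C (median survival treated/control × 100) and long-term survivors on day 60, both at the optimal dose (no toxic death, weight loss <20%).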

Experiment [21] has as its system Mus musculus. Put plainly: Percent median survival time of mice injected with P388 leukemia, at a subcutaneous compound dose of 160 mg/kg. The class given is functional.
Experiment [22] deals with Mus musculus. The experiment is described as follows: Long-term survivors among 7 mice infected with B16 melanoma, scored on day 90 at 160 mg/kg dose on day 1. The class given is functional.

“And” between values parts separate entries of the source, which are not always exact repeats. Equal values may be shown once.

By T/C is commonly meant the result in the treated group divided by that in the control group, in per cent. In general, IC50 refers to the midpoint of a concentration-inhibition curve. In the case of `Cc1c2ccnc(C(=O)NCCN(C)C)c2cc2c3cc(OC(=O)CCCC(=O)O)ccc3n(C)c12`, the T/C was greater than 582% with Mus musculus [1], 196% with Mus musculus [2] and greater than 590% in the experiment with Mus musculus [5]. Also, the LTS in the experiment on Mus musculus [3] turned out to be 2; with Mus musculus [4], 4. In addition, the IC50 with L1210 came to 19.7 nM; in the experiment on B16, 14.8 nM.
In the case of `Cc1c2ccnc(C(=O)NCCN(C)C)c2cc2c3cc(O)ccc3n(C)c12`, the T/C in the experiment on Mus musculus [6] is reported as 227%; in the experiment with Mus musculus [8] it was 174%; with Mus musculus [10], greater than 541%. The figures for the LTS in the experiment on Mus musculus [7], with Mus musculus [9] and with Mus musculus [11] were 0, 0 and 7, respectively. Further, the IC50 came to 13.1 nM in the experiment on L1210 and 5.4 nM in the experiment with B16.
For `Cc1c2ccnc(C(=O)NCCN(C)C)c2cc2c3cc(OC(=O)c4cccnc4)ccc3n(C)c12`, the LTS with Mus musculus [12] and in the experiment on Mus musculus [13] was 0 throughout. For the same compound, the T/C with Mus musculus [2] is 190%; with Mus musculus [14], 199% and 283%. The IC50 in the experiment with L1210 stood at 74.5 nM; with B16 it was 2.3 nM.
With `Cc1c2ccnc(C(=O)NCCN(C)C)c2cc2c3cc(OC(=O)N(C)c4ccccc4)ccc3n(C)c12`, the LTS in the experiment with Mus musculus [15] and with Mus musculus [17] was 0 throughout. Besides, the IC50 turned out to be 1170 nM in the experiment with L1210 and 1370 nM with B16. The T/C in the experiment with Mus musculus [16] is on record as 106%; in the experiment on Mus musculus [18], 101%; with Mus musculus [19], 100%.
As for `Cc1c2ccnc(C(=O)NCCN(C)C)c2cc2c3cc(OC(=O)CCCCCCC(=O)O)ccc3n(C)c12`, the T/C with Mus musculus [1] is greater than 645%; in the experiment on Mus musculus [21] it was 287%. Besides, the LTS in the experiment on Mus musculus [20] and with Mus musculus [22] was 0 each time. Also, the IC50 with L1210 was determined as 53.2 nM; in the experiment on B16 it was 3.1 nM.

These data come from ChEMBL document CHEMBL1132144, “Synthesis of 9-O-substituted derivatives of 9-hydroxy-5, 6-dimethyl-6H-pyrido[4,3-b]carbazole-1-carboxylic acid (2-(dimethylamino)ethyl)amide and their 10- and 11-methyl analogues with improved antitumor activity” (J Med Chem, 1999).
